Test results taken from ChEMBL document CHEMBL4145462, “Nitrogen-containing ecdysteroid derivatives vs. multi-drug resistance in cancer: Preparation and antitumor activity of oximes, oxime ethers and a lactam” (Eur J Med Chem, 2018).

Columns and labels:
[1] = Cytotoxicity against mouse L5178 cells expressing human ABCB1 after 48 hrs by MTT assay; type: functional, cell-based; details: L5178, 48 h
Summary of the method: (§1)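 Parental mouse lymphoma L5178 and the MDR line made by pHa MDR1/A retrovirus transfection, selected with 60 µg/L colchicine. Grown in McCoy's 5A with horse serum at 37°C, 5% CO2. 5 x 10^4 cells/well, serial compound dilutions, 48 h. MTT added to 0.5 mg/mL final for 4 h, then 10% SDS in 0.01 M HCl overnight, OD read at 540 and 630 nm. IC50 taken as median cytotoxic activity (Dm) from control lanes of checkerboard plates, n=2.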

[2] = Cytotoxicity against mouse L5178 cells after 48 hrs by MTT assay; type: functional, cell-based; details: L5178, 48 h; summary of the method: as §1
[3] = Synergistic cytotoxicity against mouse L5178 cells assessed as combination index at ED75 using 75:1 test compound to doxorubicin ratio after 48 hrs by MTT-based checkerboard microplate method; type: functional
Summary of the method: (§2)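 Checkerboard microplate combinations of compound with doxorubicin at constant molar ratios. 5 × 10^4 cells/well in McCoy's 5A, 48 h at 37°C, 5% CO2. MTT added to 0.5 mg/mL final for 4 h, SDS/HCl overnight, OD read at 540 and 630 nm. Combination indices derived per ratio for 50%, 75% and 90% growth inhibition by median-effect analysis.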

[4] = Synergistic cytotoxicity against mouse L5178 cells assessed as combination index at ED90 using 37.5:1 test compound to doxorubicin ratio after 48 hrs by MTT-based checkerboard microplate method; type: functional; summary of the method: as §2
[5] = Synergistic cytotoxicity against mouse L5178 cells expressing human ABCB1 assessed as combination index at ED75 using 60:1 test compound to doxorubicin ratio after 48 hrs by MTT-based checkerboard microplate method; type: functional; summary of the method: as §2
[6] = Synergistic cytotoxicity against mouse L5178 cells assessed as combination index at ED90 using 75:1 test compound to doxorubicin ratio after 48 hrs by MTT-based checkerboard microplate method; type: functional; summary of the method: as §2
[7] = Synergistic cytotoxicity against mouse L5178 cells assessed as combination index at ED75 using 37.5:1 test compound to doxorubicin ratio after 48 hrs by MTT-based checkerboard microplate method; type: functional; summary of the method: as §2
HeLa = experiment: Antiproliferative activity against human HeLa cells after 72 hrs by MTT assay; type: functional, cell-based
Summary of the method: (§3)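 Cells grown in MEM with 10% FCS, 1% non-essential amino acids and 1% penicillin-streptomycin. Seeded at 5000 cells/well, exposed to 0.1–30.0 µM compound for 72 h. MTT (5 mg/ml solution) was then added for 4 h, formazan dissolved in DMSO, and absorbance read at 545 nm. Cisplatin served as positive control. IC50 came from sigmoidal dose–response fits (log inhibitor vs normalized response, variable slope).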

[8] = Synergistic cytotoxicity against mouse L5178 cells expressing human ABCB1 assessed as combination index at ED90 using 15:1 test compound to doxorubicin ratio after 48 hrs by MTT-based checkerboard microplate method; type: functional; summary of the method: as §2
[9] = Synergistic cytotoxicity against mouse L5178 cells expressing human ABCB1 assessed as combination index at ED90 using 60:1 test compound to doxorubicin ratio after 48 hrs by MTT-based checkerboard microplate method; type: functional; summary of the method: as §2
MDA-MB-231 = experiment: Antiproliferative activity against human MDA-MB-231 cells after 72 hrs by MTT assay; type: functional, cell-based; details: MDA-MB-231, 72 h; summary of the method: as §3
[10] = Synergistic cytotoxicity against mouse L5178 cells assessed as combination index at ED50 using 37.5:1 test compound to doxorubicin ratio after 48 hrs by MTT-based checkerboard microplate method; type: functional; summary of the method: as §2
[11] = Synergistic cytotoxicity against mouse L5178 cells assessed as combination index at ED90 using 600:1 test compound to doxorubicin ratio after 48 hrs by MTT-based checkerboard microplate method; type: functional; summary of the method: as §2
[12] = Synergistic cytotoxicity against mouse L5178 cells assessed as combination index at ED50 using 150:1 test compound to doxorubicin ratio after 48 hrs by MTT-based checkerboard microplate method; type: functional; summary of the method: as §2
[13] = Synergistic cytotoxicity against mouse L5178 cells assessed as combination index at ED75 using 600:1 test compound to doxorubicin ratio after 48 hrs by MTT-based checkerboard microplate method; type: functional; summary of the method: as §2
ABCB1 (P-glycoprotein) [14] = molecular target: T1, ABCB1 (P-glycoprotein) (Homo sapiens, UniProt P08183); experiment: Inhibition of human ABCB1 expressed in mouse L5178 cells assessed as increase in rhodamine-123 accumulation at 20 uM after 10 mins by flow cytometric analysis relative to control; type: cell-based; details: mouse L5178 cells expressing human ABCB1, probe rhodamine-123
T1 sequence (P08183 whole entry): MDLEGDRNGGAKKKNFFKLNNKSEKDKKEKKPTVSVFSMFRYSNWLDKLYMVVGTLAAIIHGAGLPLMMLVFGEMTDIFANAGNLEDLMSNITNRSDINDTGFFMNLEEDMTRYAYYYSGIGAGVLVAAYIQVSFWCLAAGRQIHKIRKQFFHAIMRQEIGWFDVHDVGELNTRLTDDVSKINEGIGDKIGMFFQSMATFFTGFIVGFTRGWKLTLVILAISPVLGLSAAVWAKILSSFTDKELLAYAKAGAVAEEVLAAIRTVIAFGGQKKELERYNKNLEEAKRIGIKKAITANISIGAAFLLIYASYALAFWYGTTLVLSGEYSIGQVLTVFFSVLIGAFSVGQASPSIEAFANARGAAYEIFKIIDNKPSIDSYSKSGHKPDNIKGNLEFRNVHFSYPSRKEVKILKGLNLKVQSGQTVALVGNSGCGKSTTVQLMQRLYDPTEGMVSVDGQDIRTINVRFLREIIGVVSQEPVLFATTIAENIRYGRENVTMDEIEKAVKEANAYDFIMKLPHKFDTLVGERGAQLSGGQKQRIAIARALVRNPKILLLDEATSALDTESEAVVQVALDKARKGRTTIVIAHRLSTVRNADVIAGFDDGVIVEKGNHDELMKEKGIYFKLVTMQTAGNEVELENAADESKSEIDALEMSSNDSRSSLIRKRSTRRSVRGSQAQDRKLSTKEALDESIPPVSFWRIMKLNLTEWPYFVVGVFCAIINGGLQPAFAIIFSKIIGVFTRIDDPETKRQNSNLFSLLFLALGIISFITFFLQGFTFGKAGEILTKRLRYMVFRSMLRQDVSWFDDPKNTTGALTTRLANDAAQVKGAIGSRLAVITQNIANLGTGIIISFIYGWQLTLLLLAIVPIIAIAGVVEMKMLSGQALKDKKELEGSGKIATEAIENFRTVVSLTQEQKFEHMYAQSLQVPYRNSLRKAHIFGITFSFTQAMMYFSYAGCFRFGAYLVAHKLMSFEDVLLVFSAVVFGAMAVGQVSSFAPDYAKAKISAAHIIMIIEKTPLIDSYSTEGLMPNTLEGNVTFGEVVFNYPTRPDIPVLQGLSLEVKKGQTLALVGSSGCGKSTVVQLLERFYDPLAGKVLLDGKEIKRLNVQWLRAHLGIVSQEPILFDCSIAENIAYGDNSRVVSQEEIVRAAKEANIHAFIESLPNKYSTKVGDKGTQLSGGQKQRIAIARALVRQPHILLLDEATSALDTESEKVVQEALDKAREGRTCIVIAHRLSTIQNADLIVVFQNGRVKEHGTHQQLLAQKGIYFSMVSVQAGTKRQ
Summary of the method: (§4)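 Cells at 2 × 10^6/mL were preincubated 10 min with compound. Rhodamine 123 then added to 5.2 µM final, 20 min at 37 °C. Cells washed twice in PBS, resuspended and read by flow cytometry. Percent inhibition was scaled between MDR-cell accumulation (0%) and parental L5178 accumulation (100%). Controls: 100 nM tariquidar (positive) and 2% DMSO (negative).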

[15] = Synergistic cytotoxicity against mouse L5178 cells assessed as combination index at ED90 using 300:1 test compound to doxorubicin ratio after 48 hrs by MTT-based checkerboard microplate method; type: functional; summary of the method: as §2
[16] = Synergistic cytotoxicity against mouse L5178 cells expressing human ABCB1 assessed as combination index at ED50 using 30:1 test compound to doxorubicin ratio after 48 hrs by MTT-based checkerboard microplate method; type: functional; summary of the method: as §2
ABCB1 (P-glycoprotein) [17] = molecular target: T1, ABCB1 (P-glycoprotein); experiment: Inhibition of human ABCB1 expressed in mouse L5178 cells assessed as increase in rhodamine-123 accumulation at 2 uM after 10 mins by flow cytometric analysis relative to control; type: cell-based; details: mouse L5178 cells expressing human ABCB1, probe rhodamine-123; summary of the method: as §4
[18] = Synergistic cytotoxicity against mouse L5178 cells assessed as combination index at ED50 using 75:1 test compound to doxorubicin ratio after 48 hrs by MTT-based checkerboard microplate method; type: functional; summary of the method: as §2
[19] = Synergistic cytotoxicity against mouse L5178 cells assessed as combination index at ED90 using 150:1 test compound to doxorubicin ratio after 48 hrs by MTT-based checkerboard microplate method; type: functional; summary of the method: as §2
[20] = Synergistic cytotoxicity against mouse L5178 cells assessed as combination index at ED75 using 150:1 test compound to doxorubicin ratio after 48 hrs by MTT-based checkerboard microplate method; type: functional; summary of the method: as §2
[21] = Synergistic cytotoxicity against mouse L5178 cells expressing human ABCB1 assessed as combination index at ED50 using 60:1 test compound to doxorubicin ratio after 48 hrs by MTT-based checkerboard microplate method; type: functional; summary of the method: as §2
[22] = Synergistic cytotoxicity against mouse L5178 cells expressing human ABCB1 assessed as combination index at ED75 using 7.5:1 test compound to doxorubicin ratio after 48 hrs by MTT-based checkerboard microplate method; type: functional; summary of the method: as §2
[23] = Synergistic cytotoxicity against mouse L5178 cells expressing human ABCB1 assessed as combination index at ED50 using 15:1 test compound to doxorubicin ratio after 48 hrs by MTT-based checkerboard microplate method; type: functional; summary of the method: as §2
[24] = Synergistic cytotoxicity against mouse L5178 cells expressing human ABCB1 assessed as combination index at ED90 using 7.5:1 test compound to doxorubicin ratio after 48 hrs by MTT-based checkerboard microplate method; type: functional; summary of the method: as §2
[25] = Synergistic cytotoxicity against mouse L5178 cells assessed as combination index at ED75 using 300:1 test compound to doxorubicin ratio after 48 hrs by MTT-based checkerboard microplate method; type: functional; summary of the method: as §2
[26] = Synergistic cytotoxicity against mouse L5178 cells assessed as combination index at ED50 using 600:1 test compound to doxorubicin ratio after 48 hrs by MTT-based checkerboard microplate method; type: functional; summary of the method: as §2
[27] = Synergistic cytotoxicity against mouse L5178 cells expressing human ABCB1 assessed as combination index at ED90 using 30:1 test compound to doxorubicin ratio after 48 hrs by MTT-based checkerboard microplate method; type: functional; summary of the method: as §2
[28] = Synergistic cytotoxicity against mouse L5178 cells assessed as combination index at ED50 using 300:1 test compound to doxorubicin ratio after 48 hrs by MTT-based checkerboard microplate method; type: functional; summary of the method: as §2
SiHa = experiment: Antiproliferative activity against human SiHa cells after 72 hrs by MTT assay; type: functional, cell-based; summary of the method: as §3
[29] = Synergistic cytotoxicity against mouse L5178 cells expressing human ABCB1 assessed as combination index at ED75 using 30:1 test compound to doxorubicin ratio after 48 hrs by MTT-based checkerboard microplate method; type: functional; summary of the method: as §2
[30] = Synergistic cytotoxicity against mouse L5178 cells expressing human ABCB1 assessed as combination index at ED75 using 15:1 test compound to doxorubicin ratio after 48 hrs by MTT-based checkerboard microplate method; type: functional; summary of the method: as §2
MCF7 = experiment: Antiproliferative activity against human MCF7 cells after 72 hrs by MTT assay; type: functional, cell-based; details: MCF7, 72 h; summary of the method: as §3
[31] = Synergistic cytotoxicity against mouse L5178 cells expressing human ABCB1 assessed as combination index at ED50 using 7.5:1 test compound to doxorubicin ratio after 48 hrs by MTT-based checkerboard microplate method; type: functional; summary of the method: as §2

Structure (SMILES): COc1cccc2c1C(=O)c1c(O)c3c(c(O)c1C2=O)C[C@@](O)(C(=O)CO)C[C@@H]3O[C@H]1C[C@H](N)[C@H](O)[C@H](C)O1 [DOXORUBICIN]
- IC50 [1]: 4.49 µM
- IC50 [2]: 0.08 µM

Structure (SMILES): CC(C)(O)CC[C@H]1OC(C)(C)O[C@]1(C)[C@H]1CC[C@@]2(O)C3=C/C(=N\OC(C)(C)C)[C@@H]4C[C@H]5OC(C)(C)O[C@H]5C[C@]4(C)[C@H]3CC[C@]12C
- CI [3]: 0.67
- CI [4]: 0.7
- CI [5]: 0.44
- CI [6]: 0.8
- CI [7]: 0.63
- IC50 (HeLa): 8.43 µM
- CI [8]: 0.25
- CI [9]: 0.53
- IC50 (MDA-MB-231): 12.4 µM
- CI [10]: 0.58
- CI [11]: 1.7
- CI [12]: 0.24
- CI [13]: 1.3
- inhibition at 10 min, 20 µM (ABCB1 (P-glycoprotein) [14]): 112%
- CI [15]: 1.06
- CI [16]: 0.27
- inhibition at 10 min, 2 µM (ABCB1 (P-glycoprotein) [17]): 38.8%
- CI [18]: 0.56
- CI [19]: 1.26
- CI [20]: 0.91
- CI [21]: 0.38
- IC50 [1]: 29.1 µM
- CI [22]: 0.2
- IC50 [2]: 28.1 µM
- CI [23]: 0.66
- CI [24]: 0.17
- CI [25]: 0.98
- CI [26]: 1
- CI [27]: 0.36
- CI [28]: 0.91
- IC50 (SiHa): 16.1 µM
- CI [29]: 0.29
- CI [30]: 0.23
- IC50 (MCF7): 11.1 µM
- CI [31]: 0.3

Structure (SMILES): CC(C)(O)CC[C@H]1OC(C)(C)O[C@]1(C)[C@H]1CC[C@@]2(O)C3=CC(=O)[C@@H]4C[C@H]5OC(C)(C)O[C@H]5C[C@]4(C)[C@H]3CC[C@]12C
- inhibition at 10 min, 20 µM (ABCB1 (P-glycoprotein) [14]): 20.9%
- inhibition at 10 min, 2 µM (ABCB1 (P-glycoprotein) [17]): 2.54%
- IC50 [1]: 97.7 µM
- IC50 [2]: 110 µM
